One experiment has as its system DU-145. Nature of the experiment: Antiproliferative activity against docetaxel-sensitive human DU145 cells after 3 days by WST-1 assay. The format is functional, cell-based. Particulars: DU-145, 72 h. The method, boiled down: (§1)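 Cells grown at 37 °C, 5% CO2: PC-3 and LNCaP in RPMI-1640, DU145 in EMEM, each with 10% FBS and 1% penicillin/streptomycin. Plated at 3,200 cells/well and exposed to a range of doses for 3 days, with DMSO vehicle control. WST-1 reagent was then added for 3 h at 37 °C and absorbance read at 430 nm. IC50 is the mean of at least triplicate runs.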
(Tetrazolium dyes change colour on reduction, which living cells bring about.)

Experiment [1] has as its system PC-3. Description: Antiproliferative activity against docetaxel-sensitive human PC3 cells after 3 days by WST-1 assay. It counts as functional, cell-based. The following applies: PC-3, 72 h. The method, boiled down: as §1
A further experiment has as its system LNCaP. Nature of the experiment: Antiproliferative activity against docetaxel-sensitive human LNCAP cells after 3 days by WST-1 assay. The format is functional, cell-based. The following applies: 72 h. A digest of the protocol:
as §1

Experiment [2] in a line: Antiproliferative activity against human PC3/DTX cells after 3 days by WST-1 assay. It counts as functional, cell-based. The following applies: 72 h. The method, boiled down:
(§2)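 Docetaxel-resistant lines were derived from DU145 or PC-3 over one year by stepwise-increasing docetaxel, starting at the parental IC50. Cells were kept continuously in docetaxel, with medium changed every 2–3 days. For the assay, cells were plated at 3,200/well and treated with a dose range for 3 days against DMSO vehicle. WST-1 was added for 3 h at 37 °C and absorbance read at 430 nm. IC50 is the mean of at least triplicates.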

The nature of experiment [3]: Antiproliferative activity against human DU145/DTX cells after 3 days by WST-1 assay. Particulars: DU-145, 72 h. The format is functional, cell-based. A digest of the protocol:
as §2

Experiment [4] can be described thus: Resistance index, ratio of IC50 for human PC3/DTX cells to IC50 for docetaxel-sensitive human PC3 cells. The format is functional.
A short description of experiment [5]: Resistance index, ratio of IC50 for human DU145/DTX cells to IC50 for docetaxel-sensitive human DU145 cells. The format is functional.
Experiment [6] relates to PC-3. Description: Antiproliferative activity against human PC3 cells after 72 hrs by methylene blue staining based assay. The following applies: PC-3, 72 h. It counts as functional, cell-based.

Molecules are shown by their SMILES.

One may read the IC50 as the concentration at which inhibition is half-maximal. A low value points to greater potency in that assay.

With `COc1ccc(COC[C@H]2C/C(C)=C/COCC/C=C/C(=O)C/C(C)=C\C=C\C(=O)O2)cc1`, the IC50 was 3.16 µM in the experiment on DU-145; 6.31 µM in the experiment on PC-3 [1]; 2.85 µM with LNCaP; 3.77 µM in experiment [2]; 3.2 µM in experiment [3]. The figures for the “Ratio IC50” value in experiment [4] and in experiment [5] were 0.6 and 1, respectively.
For the compound `C/C1=C/C=C/C(=O)O[C@H](C=O)C/C(C)=C/COCC/C=C/C(=O)C1`, the IC50 is 11.6 µM in the experiment with DU-145; 11.9 µM with PC-3 [1]; 13.5 µM in the experiment on LNCaP; 4.02 µM with PC-3 [6]; 15.4 µM in experiment [2]; 15.3 µM in experiment [3]. Besides, the “Ratio IC50” value in experiment [4] and in experiment [5] was 1.3 in each case.
In turn, `C=C1C[C@H]2C/C=C/C(=O)C/C(C)=C\C=C\C(=O)OC(C=O)C/C(C)=C/[C@@H](C1)O2` (stereo not given in full) had an IC50 with PC-3 [6] of 0.75 µM.
`COc1ccc(COC[C@@H]2C/C(C)=C/COCC/C=C/C(=O)C/C(C)=C\C=C\C(=O)O2)cc1`: the IC50 with DU-145 is 9.21 µM; with PC-3 [1] it was 7.66 µM; in the experiment on LNCaP it was 8.27 µM; in experiment [2], above 20 µM; in experiment [3], above 20 µM. In addition, the “Ratio IC50” value in experiment [4] is above 2.6; in experiment [5], above 2.2.
For `CC(=O)O[C@@]12CO[C@@H]1C[C@H](O)[C@@]1(C)C(=O)[C@H](O)C3=C(C)[C@@H](OC(=O)[C@H](O)[C@@H](NC(=O)OC(C)(C)C)c4ccccc4)C[C@@](O)([C@@H](OC(=O)c4ccccc4)[C@H]21)C3(C)C` [DOCETAXEL ANHYDROUS], the IC50 with DU-145 came out at 0.0012 µM; in the experiment on PC-3 [1] it was 0.0019 µM; in the experiment on LNCaP, 0.0002 µM; in experiment [2], 2.34 µM; in experiment [3], 8.58 µM. Further, the “Ratio IC50” value in experiment [4] amounted to 1232; in experiment [5] it was 7150.
Turning to `C/C1=C/C=C/C(=O)O[C@@H](CO)C/C(C)=C/COCC/C=C/C(=O)C1`, the concentration for half-maximal inhibition (IC50) (with DU-145; in the experiment on PC-3 [1]; with LNCaP; in experiment [2]; in experiment [3]) was above 30 µM each time.
Take `C/C1=C/C=C/C(=O)O[C@H](CO)C/C(C)=C/COCC/C=C/C(=O)C1`: the IC50 amounted to 17.8 µM with DU-145; 16.1 µM with PC-3 [1]; 19.3 µM with LNCaP; 3.05 µM with PC-3 [6]; 14.4 µM in experiment [2]; 14.1 µM in experiment [3]. Also, the figures for the “Ratio IC50” value in experiment [4] and in experiment [5] were 0.9 and 0.8, respectively.
In the case of `C/C1=C/C=C/C(=O)O[C@@H](C=O)C/C(C)=C/COCC/C=C/C(=O)C1`, the IC50 came out at 5.41 µM in the experiment on DU-145; 5.27 µM with PC-3 [1]; 3.22 µM with LNCaP; 4.41 µM in experiment [2]; 8.03 µM in experiment [3]. Besides, the entries for the “Ratio IC50” value in experiment [4] and in experiment [5] were 0.8 and 1.5, respectively.

Values taken from ChEMBL document CHEMBL4118203, “Optimized synthesis and antiproliferative activity of desTHPdactylolides” (Bioorg Med Chem, 2018).
